Source: ChEMBL document CHEMBL1155534, “Tetracyclic sulfones as potent gamma-secretase inhibitors: synthesis and structure-activity relationship studies” (Bioorg Med Chem Lett, 2010)

Tests used:
[1] = Inhibition of gamma secretase
[2] = Inhibition of gamma-secretase-mediated cleavage of human APP expressed in HEK293 cells assessed as reduction in amyloid beta40 production; assay type: cell-based
Summary of the method: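 HEK293 cells expressing human APP carrying Swedish and London mutations, in fresh medium with inhibitor for 4 h. Aβ40 in conditioned medium measured by ECL; IC50 derived.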

[3] = Inhibition of gamma-secretase-mediated cleavage of human APP expressed in HEK293 cells assessed as reduction in amyloid beta42 production; assay type: cell-based
hERG (KCNH2) = hERG (KCNH2) (Homo sapiens, UniProt Q12809); test: Inhibition of human ERG assessed as rubidium efflux at 5 ug/ml
hERG (KCNH2), sequence (Q12809 whole entry): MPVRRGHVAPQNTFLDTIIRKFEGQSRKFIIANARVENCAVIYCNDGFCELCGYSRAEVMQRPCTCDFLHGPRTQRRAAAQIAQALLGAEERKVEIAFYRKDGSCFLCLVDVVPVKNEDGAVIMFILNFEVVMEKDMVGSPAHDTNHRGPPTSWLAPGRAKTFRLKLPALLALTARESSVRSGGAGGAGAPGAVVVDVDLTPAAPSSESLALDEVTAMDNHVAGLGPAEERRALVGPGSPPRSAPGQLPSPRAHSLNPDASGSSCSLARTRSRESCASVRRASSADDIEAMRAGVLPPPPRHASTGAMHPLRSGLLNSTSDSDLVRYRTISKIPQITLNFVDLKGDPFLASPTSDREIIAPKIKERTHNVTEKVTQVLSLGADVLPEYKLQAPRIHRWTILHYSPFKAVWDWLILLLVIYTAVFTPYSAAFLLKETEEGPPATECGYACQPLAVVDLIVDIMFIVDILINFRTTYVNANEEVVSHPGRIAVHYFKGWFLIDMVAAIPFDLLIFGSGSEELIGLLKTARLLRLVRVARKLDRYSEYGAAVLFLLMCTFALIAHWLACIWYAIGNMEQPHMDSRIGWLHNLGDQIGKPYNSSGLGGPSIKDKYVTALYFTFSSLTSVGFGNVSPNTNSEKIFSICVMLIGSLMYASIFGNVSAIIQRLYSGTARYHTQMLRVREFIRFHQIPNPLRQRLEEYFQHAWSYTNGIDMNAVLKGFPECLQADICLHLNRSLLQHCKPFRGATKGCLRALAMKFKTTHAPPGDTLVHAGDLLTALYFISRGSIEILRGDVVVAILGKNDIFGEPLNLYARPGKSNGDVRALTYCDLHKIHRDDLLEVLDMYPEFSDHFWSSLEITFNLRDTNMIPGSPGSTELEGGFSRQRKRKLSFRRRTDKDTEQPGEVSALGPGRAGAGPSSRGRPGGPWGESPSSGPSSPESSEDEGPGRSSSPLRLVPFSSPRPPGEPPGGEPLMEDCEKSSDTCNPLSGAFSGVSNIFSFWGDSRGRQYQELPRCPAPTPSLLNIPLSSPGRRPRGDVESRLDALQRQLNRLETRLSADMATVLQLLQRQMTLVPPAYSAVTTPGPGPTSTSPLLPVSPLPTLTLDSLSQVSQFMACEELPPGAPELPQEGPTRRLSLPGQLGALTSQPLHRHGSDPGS

[4] = Clearance in human hepatocyte pre million cells; assay type: ADME, cell-based, Liver; settings: hepatocytes
[5] = Plasma protein binding in human; assay type: ADME, cell-free; settings: read-out: PPB (converted)
Mus musculus [6] = test: Reduction in amyloid beta 40 level in non-transgenic mouse plasma at 10 mg/kg, po; assay type: ADME, organism-based; design: dose 10 mg/kg, route oral; scale not given: the % may be the effect or the level left; settings: in vivo
Summary of the method: (§1)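 Non-transgenic mice given 10 mg/kg orally; Aβ40 reduction expressed as percent relative to vehicle controls, mean values (n = 5).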

Mus musculus [7] = test: Reduction in amyloid beta 40 level in non-transgenic mouse brain at 10 mg/kg, po; assay type: ADME, organism-based; design: dose 10 mg/kg, route oral; scale not given: the % may be the effect or the level left; settings: in vivo; summary of the method: as §1

SMILES | IC50 [1] [nM] | IC50 [2] [nM] | IC50 [3] [nM] | inhibition at 5 ug/ml (hERG (KCNH2)) [%] | hepatocyte CLint [4] [µL/min/1e6 cells] | fraction unbound [5] | Activity (Mus musculus [6]) [%] | Activity (Mus musculus [7]) [%]
O=C(O)CCC1C[C@@H]2[C@@H](CC[C@@]3(S(=O)(=O)c4ccc(C(F)(F)F)cc4)c4c(F)ccc(F)c4OC[C@@H]23)NS1(=O)=O (stereo not given in full) | 17 | 40.6 | 64 |  |  |  |  | 
C=CCC1C[C@@H]2[C@@H](CC[C@@]3(S(=O)(=O)c4ccc(C(F)(F)F)cc4)c4c(F)ccc(F)c4OC[C@@H]23)NS1(=O)=O (stereo not given in full) | 7.7 | 7 | 2 |  |  |  |  | 
O=S1(=O)N[C@@H]2CC[C@@]3(S(=O)(=O)c4ccc(C(F)(F)F)cc4)c4c(F)ccc(F)c4OC[C@H]3[C@@H]2CC1CCN1CCCC1 (stereo not given in full) | 45.5 |  |  |  |  |  |  | 
O=C(O)CC1C[C@@H]2[C@@H](CC[C@@]3(S(=O)(=O)c4ccc(C(F)(F)F)cc4)c4c(F)ccc(F)c4OC[C@@H]23)NS1(=O)=O (stereo not given in full) | 48.3 | 930 | 1200 |  |  |  |  | 
NC(=O)CC1C[C@@H]2[C@@H](CC[C@@]3(S(=O)(=O)c4ccc(C(F)(F)F)cc4)c4c(F)ccc(F)c4OC[C@@H]23)NS1(=O)=O (stereo not given in full) |  |  | 4 |  |  |  |  | 
O=S1(=O)N[C@@H]2CC[C@@]3(S(=O)(=O)c4ccc(C(F)(F)F)cc4)c4c(F)ccc(F)c4OC[C@H]3[C@@H]2CC1CCN1CCOCC1 (stereo not given in full) | 48.4 |  |  |  |  |  |  | 
O=S1(=O)N[C@@H]2CC[C@@]3(S(=O)(=O)c4ccc(C(F)(F)F)cc4)c4c(F)ccc(F)c4OC[C@H]3[C@@H]2CC1CCCO (stereo not given in full) | 9.5 | 3.8 | 4.9 |  |  |  |  | 
COCC1C[C@@H]2[C@@H](CC[C@@]3(S(=O)(=O)c4ccc(C(F)(F)F)cc4)c4c(F)ccc(F)c4OC[C@@H]23)NS1(=O)=O (stereo not given in full) | 9 | 7.8 | 8 |  |  |  |  | 
C[C@@H]1C[C@@H]2[C@@H](CC[C@@]3(S(=O)(=O)c4ccc(C(F)(F)F)cc4)c4c(F)ccc(F)c4OC[C@@H]23)NS1(=O)=O | 1.6 | 1 | 0.5 | 4 | 0.4 | 0.027 | 72 | 57
CC[C@@H]1C[C@@H]2[C@@H](CC[C@@]3(S(=O)(=O)c4ccc(C(F)(F)F)cc4)c4c(F)ccc(F)c4OC[C@@H]23)NS1(=O)=O | 1.9 | 5 | 2 | 10 | 0.3 | 0.019 | 84 | 42
O=S1(=O)N[C@@H]2CC[C@@]3(S(=O)(=O)c4ccc(C(F)(F)F)cc4)c4c(F)ccc(F)c4OC[C@H]3[C@@H]2CC1C/C=C/c1ccccc1 (stereo not given in full) | 60.9 |  |  |  |  |  |  | 
C/C=C/CC1C[C@@H]2[C@@H](CC[C@@]3(S(=O)(=O)c4ccc(C(F)(F)F)cc4)c4c(F)ccc(F)c4OC[C@@H]23)NS1(=O)=O (stereo not given in full) | 14.6 |  |  |  |  |  |  | 
CCCC1C[C@@H]2[C@@H](CC[C@@]3(S(=O)(=O)c4ccc(C(F)(F)F)cc4)c4c(F)ccc(F)c4OC[C@@H]23)NS1(=O)=O (stereo not given in full) | 5.5 | 3 | 1 |  |  |  |  | 
O=S1(=O)CC[C@@H]2[C@@H](CC[C@@]3(S(=O)(=O)c4ccc(C(F)(F)F)cc4)c4c(F)ccc(F)c4OC[C@@H]23)N1 | 30 |  |  |  |  |  |  | 
